Measured values published in ChEMBL document CHEMBL1770130, “Design, synthesis, and in vivo characterization of a novel series of tetralin amino imidazoles as γ-secretase inhibitors: discovery of PF-3084014” (Bioorg Med Chem Lett, 2011).
pEC50, pIC50: −log10 of the molar value. The source made the active and inactive calls. The rule behind the calls is not given here.

Key:
Gamma-secretase [1] = test: Inhibition of gamma-secretase in human H4 cells expressing APP Swedish mutant assessed as inhibition of amyloid beta (1 to x) production by whole cell assay
[2] = Effect on gamma secretase-mediated notch processing in C57BL/6 mouse fetal thymic organ cultures assessed as reduction of B and T-cell populations after 45 mins by FACS analysis
Cavia porcellus [3] = test: Antialzheimer activity in sc dosed guinea pig assessed as reduction of total amyloid beta level in brain after 3 hrs by DELFIA-based ELISA; assay type: functional
Method in brief: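 Guinea pigs dosed sc over a range of doses and brain Aβ1-X measured by DELFIA ELISA at 3 h; brain ED50 derived from the dose–response.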

[4] = Ratio of EC50 for gamma secretase-mediated notch processing in C57BL/6 mouse fetal thymic organ cultures to plasma concentration observed at brain ED50 of total beta-amyloid level
Method in brief: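 FTOC EC50 divided by the plasma concentration at the brain ED50. That plasma concentration was obtained by linear least-squares regression of dose against measured plasma concentration in guinea pigs.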

human MDR1 (P-gp) = test: Efflux ratio of permeability from basolateral to apical side to apical to basolateral side of MDCK cells expressing human MDR1; assay type: ADME, cell-based, Canis lupus familiaris; details: dog
Method in brief: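 MDCK cells transfected with human P-glycoprotein (MDR1); efflux ratio calculated as B→A over A→B permeability.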

Gamma-secretase [5] = test: Inhibition of gamma-secretase in human HeLa cells assessed as inhibition of amyloid beta (1 to 40) production by DELFIA-based immunoassay; assay type: cell-based
[6] = Plasma concentration in guinea pig at 3.2 mg/kg, sc; assay type: ADME, organism-based, Cavia porcellus; design: dose 3.2 mg/kg, route subcutaneous; details: in vivo
Method in brief: (§1)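 Guinea pigs given a single 3.2 mg/kg sc dose; drug concentrations in plasma and brain determined at the 3 h sampling point.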

Cavia porcellus [7] = test: Antialzheimer activity in guinea pig assessed as reduction of total amyloid beta level in brain at 3.2 mg/kg, sc after 3 hrs by DELFIA-based ELISA; assay type: functional; design: scale not given: the % may be the effect or the level left; details: route subcutaneous
Method in brief: (§2)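 Guinea pigs given a single sc dose (3.2–32 mg/kg); brain, CSF and plasma taken at 3 h for the dose–response, or at intervals of 3 to 24 h after 10 mg/kg for the time course. Aβ1-X, Aβ1-40 and Aβ1-42 measured by DELFIA ELISA. Data given as percentage of vehicle; one-way ANOVA with Dunnett's post-hoc versus vehicle, p<0.05.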

Cavia porcellus [8] = test: Antialzheimer activity in guinea pig assessed as reduction of total amyloid beta level in brain at 7 to 32 mg/kg, sc administered 3 doses over 24 hrs measured after 3 hrs last post dose by DELFIA-based ELISA; assay type: functional, organism-based
Method in brief: (§3)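 Guinea pigs dosed sc at 7 or 32 mg/kg three times over 24 h (0, 12, 24 h). Tissues collected 3 h after the final dose, and Aβ measured by DELFIA ELISA; compared with vehicle by one-way ANOVA and Dunnett's test.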

Cavia porcellus [9] = test: Antialzheimer activity in guinea pig assessed as reduction of total amyloid beta level in plasma at 10 mg/kg, sc after 3 to 10 hrs by DELFIA-based ELISA; assay type: functional, organism-based; design: dose 10 mg/kg
Method in brief: as §2

Cavia porcellus [10] = test: Antialzheimer activity in guinea pig assessed as reduction of total amyloid beta level in brain at 10 mg/kg, sc after 3 to 10 hrs by DELFIA-based ELISA; assay type: functional, organism-based; design: dose 10 mg/kg
Method in brief: as §2

Cavia porcellus [11] = test: Reduction of marginal zone of B cell populations in guinea pig at 7 mg/kg, sc administered 3 doses over 24 hrs measured after 3 hrs last post dose by FACS analysis; assay type: organism-based; design: dose 7 mg/kg, route subcutaneous; details: in vivo
Method in brief: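 Guinea pigs dosed sc at 7 mg/kg at 0, 12 and 24 h. Spleen marginal zone and whole-blood B cells counted by flow cytometry 3 h after the last dose.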

Cavia porcellus [12] = test: Antialzheimer activity in guinea pig assessed as reduction of total amyloid beta level in cerebral spinal fluid at 3.2 mg/kg, sc after 3 hrs by DELFIA-based ELISA; assay type: functional; design: scale not given: the % may be the effect or the level left; details: route subcutaneous
Method in brief: as §2

Cavia porcellus [13] = test: Antialzheimer activity in guinea pig assessed as reduction of total amyloid beta level in cerebral spinal fluid at 10 mg/kg, sc after 24 hrs by DELFIA-based ELISA; assay type: functional, organism-based; design: dose 10 mg/kg
Method in brief: (§4)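 Guinea pigs dosed once at 10 mg/kg sc, tissues sampled up to 24 h. Aβ1-X in brain, CSF and plasma measured by DELFIA ELISA and expressed as percentage of vehicle; one-way ANOVA with Dunnett's test versus vehicle, p<0.05.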

[14] = Ratio of EC50 for gamma secretase-mediated notch processing in C57BL/6 mouse fetal thymic organ cultures to IC50 for APP by whole cell assay
[15] = Drug concentration in guinea pig brain at 3.2 mg/kg, sc; assay type: ADME, organism-based, Cavia porcellus; design: dose 3.2 mg/kg, route subcutaneous; details: in vivo
Method in brief: as §1

Cavia porcellus [16] = test: Antialzheimer activity in guinea pig assessed as reduction of total amyloid beta level in plasma at 3.2 mg/kg, sc after 3 hrs by DELFIA-based ELISA; assay type: functional; design: scale not given: the % may be the effect or the level left; details: route subcutaneous
Method in brief: as §2

Cavia porcellus [17] = test: Antialzheimer activity in guinea pig assessed as reduction of total amyloid beta level in cerebral spinal fluid at 10 mg/kg, sc after 3 to 10 hrs by DELFIA-based ELISA; assay type: functional, organism-based; design: dose 10 mg/kg
Method in brief: as §2

Cavia porcellus [18] = test: Antialzheimer activity in guinea pig assessed as reduction of total amyloid beta level in brain at 10 mg/kg, sc after 24 hrs by DELFIA-based ELISA; assay type: functional, organism-based; design: dose 10 mg/kg
Method in brief: as §4

Cavia porcellus [19] = test: Antialzheimer activity in guinea pig assessed as reduction of total amyloid beta level in plasma at 7 to 32 mg/kg, sc administered 3 doses over 24 hrs measured after 3 hrs last post dose by DELFIA-based ELISA; assay type: functional, organism-based
Method in brief: as §3

Cavia porcellus [20] = test: Antialzheimer activity in guinea pig assessed as reduction of total amyloid beta level in plasma at 10 mg/kg, sc after 24 hrs by DELFIA-based ELISA; assay type: functional, organism-based; design: dose 10 mg/kg
Method in brief: as §4

Row | Compound | pIC50 (Gamma-secretase [1]) | pEC50 [2] | efflux ratio (human MDR1 (P-gp)) | pIC50 (Gamma-secretase [5]) | ED50 (Cavia porcellus [3]) [mg/kg] | other results
1 | CCC[C@H](NC1CCc2ccccc2C1)C(=O)Nc1cn(C(C)(C)CN2CCCC2)cn1 (some centres undefined) | 7.27 |  | 2.2 | 7.07 |  | 
2 | CCC[C@H](NCc1cc(F)cc(F)c1)C(=O)Nc1cn(C(C)(C)CN2CCCC2)cn1 | 6.32 |  | 1.8 | 6.30 |  | 
3 | CCC[C@H](NCCC(C)C)C(=O)Nc1cn(C(C)(C)CN2CCCC2)cn1 | 5.51 |  | 4.4 | < 5.00 |  | 
4 | CCC[C@H](NC1Cc2ccccc2C1)C(=O)Nc1cn(C(C)(C)CN2CCCC2)cn1 | 6.57 |  | 1.8 | 6.83 |  | 
5 | CCC[C@H](NC1COc2ccccc2C1)C(=O)Nc1cn(C(C)(C)CN2CCCC2)cn1 (some centres undefined) | 6.81 |  | 2.9 | 7.03 |  | 
6 | CCC[C@H](NCCc1cc(F)cc(F)c1)C(=O)Nc1cn(C(C)(C)CN2CCCC2)cn1 | 6.12 |  | 1.9 | 6.60 |  | 
7 | CCC[C@H](NC1CCc2cc(F)ccc2C1)C(=O)Nc1cn(C(C)(C)CN2CCCC2)cn1 (mixture of isomers) | 7.71 |  | 1.8 | 7.71 |  | 
8 | CCC[C@H](NC(CC)CC)C(=O)Nc1cn(C(C)(C)CN2CCCC2)cn1 | 6.51 |  | 2.3 | 5.21 |  | 
9 | CCC[C@H](NC(=O)Cc1cc(F)cc(F)c1)C(=O)Nc1cn(C(C)(C)CNCC(C)(C)C)cn1 |  |  | 8.4 |  |  | 
10 | CCC[C@H](NC1CCc2cc(Cl)ccc2C1)C(=O)Nc1cn(C(C)(C)CN2CCCC2)cn1 (mixture of isomers) | 7.91 |  | 1.3 | 8.05 |  | 
11 | CCC[C@H](NC1CCc2cccc(Cl)c2C1)C(=O)Nc1cn(C(C)(C)CN2CCCC2)cn1 (mixture of isomers) | 7.33 |  | 3.3 | 7.51 |  | 

Further lines, with some results ahead:

Row | pIC50 (Gamma-secretase [1]) | pEC50 [2] | efflux ratio (human MDR1 (P-gp)) | pIC50 (Gamma-secretase [5]) | Compound | ED50 (Cavia porcellus [3]) [mg/kg] | other results
12 | 8.34 | 5.52 |  |  | CCC[C@H](N[C@H]1CCc2cc(F)cc(F)c2C1)C(=O)Nc1cn(C(C)(C)CN(C)C)cn1 | 16.1 | 
13 | 8.31 | 5.29 |  |  | CCC[C@H](N[C@H]1CCc2cc(F)cc(F)c2C1)C(=O)Nc1cn(C(C)(C)CNCC(F)(F)F)cn1 | 14.6 | Ratio [4]: 37.7
14 | 8.48 | 5.59 |  |  | CCC[C@H](N[C@H]1CCc2cc(F)cc(F)c2C1)C(=O)Nc1cn(C(C)(C)CN2CCCCC2)cn1 | 4.1 | Ratio [4]: 46.1
15 | 8.27 |  | 1.5 | 8.39 | CCC[C@H](NC1CCc2cc(F)cc(F)c2C1)C(=O)Nc1cn(C(C)(C)CN2CCCC2)cn1 (mixture of isomers) |  | 
16 | 8.16 | 5.96 |  |  | CCC[C@H](N[C@H]1CCc2cc(F)cc(F)c2C1)C(=O)Nc1cn(C(C)(C)CN2CCOCC2)cn1 | 2.9 | Ratio [4]: 16.3
17 |  | 5.74 |  |  | CCC[C@H](N[C@H]1CCc2cc(F)cc(F)c2C1)C(=O)Nc1cn(C(C)(C)CNCC(C)(C)C)cn1 [NIROGACESTAT] | 2.3 | 
18 | 7.71 | 5.21 |  |  | CCC[C@H](N[C@H]1CCc2cc(F)cc(F)c2C1)C(=O)Nc1cn(C(C)(C)CNC(C)C)cn1 | 41.2 | Ratio [4]: 3.5
19 | 8.54 | 5.49 |  |  | CCC[C@H](N[C@H]1CCc2cc(F)cc(F)c2C1)C(=O)Nc1cn(C(C)(C)CN2CCCC2)cn1 | 9.9 | Cp [6]: 100 ng/mL; Activity (Cavia porcellus [7]): 33%; Activity (Cavia porcellus [8]): Active; Activity (Cavia porcellus [9]): Active; Activity (Cavia porcellus [10]): Active; Ratio [4]: 9.8; Activity (Cavia porcellus [11]): Non-toxic; Activity (Cavia porcellus [12]): 31%; Activity (Cavia porcellus [13]): inactive; Ratio [14]: > 500; Drug uptake [15]: 587 ng/mL; Activity (Cavia porcellus [16]): 30%; Activity (Cavia porcellus [17]): Active; Activity (Cavia porcellus [18]): Active; Activity (Cavia porcellus [19]): Active; Activity (Cavia porcellus [20]): inactive
